# Measurements taken from ChEMBL document CHEMBL1130246, “Tyrosine kinase inhibitors. 13. Structure-activity relationships for soluble 7-substituted 4-[(3-bromophenyl)amino]pyrido[4,3-d]pyrimidines designed as inhibitors of the tyrosine kinase activity of the epidermal growth factor receptor” (J Med Chem, 1997).
# Where “and” joins values, the source holds several entries; their conditions need not be identical. Identical values can stand only once.
# Key:
# [1] = Solubility in water was determined; format: physicochemical
# Outline: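 Drug weighed to give approximately 50 mM, sonicated 30 min in 0.05 M sodium lactate buffer (neutral compounds, amine hydrochlorides) or water (sodium salts of acids), left 30 min, centrifuged 13 000 rpm 3 min; supernatant concentration measured by HPLC against calibration from MeOH or DMSO stocks, assuming linear response; 20 °C.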
# [2] = biological target: T1, Epidermal growth factor receptor (Homo sapiens, UniProt P00533); assay: Inhibition of epidermal growth factor receptor (EGFR) from human A431 carcinoma cells
# T1 sequence (P00533 whole entry): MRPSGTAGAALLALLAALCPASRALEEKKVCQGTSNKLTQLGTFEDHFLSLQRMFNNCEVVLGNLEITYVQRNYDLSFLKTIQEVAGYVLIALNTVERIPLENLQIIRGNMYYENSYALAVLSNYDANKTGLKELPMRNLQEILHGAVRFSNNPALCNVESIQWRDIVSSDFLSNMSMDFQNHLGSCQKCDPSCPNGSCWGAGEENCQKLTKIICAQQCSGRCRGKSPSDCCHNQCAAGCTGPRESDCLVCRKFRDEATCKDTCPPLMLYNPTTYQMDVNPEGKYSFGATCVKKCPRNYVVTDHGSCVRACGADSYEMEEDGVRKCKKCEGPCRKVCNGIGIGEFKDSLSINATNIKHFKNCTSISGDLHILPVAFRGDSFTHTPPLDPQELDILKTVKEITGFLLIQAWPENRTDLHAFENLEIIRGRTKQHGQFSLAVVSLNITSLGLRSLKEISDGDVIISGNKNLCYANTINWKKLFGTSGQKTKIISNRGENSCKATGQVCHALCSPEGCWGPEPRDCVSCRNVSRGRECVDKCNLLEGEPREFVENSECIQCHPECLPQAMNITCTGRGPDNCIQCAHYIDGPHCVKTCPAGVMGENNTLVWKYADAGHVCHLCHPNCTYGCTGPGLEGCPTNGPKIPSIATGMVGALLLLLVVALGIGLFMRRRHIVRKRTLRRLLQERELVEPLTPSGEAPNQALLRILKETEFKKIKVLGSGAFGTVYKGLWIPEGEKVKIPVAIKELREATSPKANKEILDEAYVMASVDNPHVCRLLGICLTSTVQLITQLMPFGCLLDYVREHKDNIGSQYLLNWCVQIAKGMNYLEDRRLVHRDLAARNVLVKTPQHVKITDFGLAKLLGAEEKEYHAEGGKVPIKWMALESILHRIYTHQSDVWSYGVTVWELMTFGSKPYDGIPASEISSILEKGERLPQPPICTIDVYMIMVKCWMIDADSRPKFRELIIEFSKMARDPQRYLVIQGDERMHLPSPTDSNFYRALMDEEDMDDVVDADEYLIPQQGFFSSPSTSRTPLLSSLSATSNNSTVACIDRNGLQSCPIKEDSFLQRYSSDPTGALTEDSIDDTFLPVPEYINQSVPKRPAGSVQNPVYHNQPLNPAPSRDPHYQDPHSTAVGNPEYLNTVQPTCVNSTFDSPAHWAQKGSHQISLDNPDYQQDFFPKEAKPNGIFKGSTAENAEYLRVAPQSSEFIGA
# [3] = biological target: T1, Epidermal growth factor receptor; assay: Inhibition of phosphorylation of polyglutamic acid/tyrosine random copolymer by epidermal growth factor receptor.
# [4] = biological target: T1, Epidermal growth factor receptor; assay: Inhibition of epidermal growth factor receptor (EGFR) autophosphorylation in A431 cells
# Mus musculus [5] = species on record: Mus musculus; assay: Treatment-related weight loss in mice; format: functional
# Outline: (§1)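 Mice 18-22 g, randomized, implanted sc with A431 epidermoid or EGFR-transfected NIH 3T3 tumor fragments in right axilla on day 0; tumors maintained by serial passage in NCr nu/nu nude mice. Isethionate salts given ip in water, b.i.d. on indicated schedules (days 7-21, 3-17 or 1-15), dosed by average cage weight; solutions prepared 5 days at a time. Maximum treatment-related body weight loss recorded.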
# Mus musculus [6] = species on record: Mus musculus; assay: Ratio of median treated tumor mass on the last day of therapy divided by the median control tumor mass x 100%.; format: functional; outline: as §1
SMILES,IC50 [3] [nM],further results
Brc1cccc(Nc2ncnc3cc(NCCCn4ccnc4)ncc23)c1,,solubility [1]: > 40 mM; IC50 [2]: 0.51 nM
Brc1cccc(Nc2ncnc3cc(NCCN4CCOCC4)ncc23)c1,3.2,IC50 [4]: 36 nM
CN(C)CCNc1cc2ncnc(Nc3cccc(Br)c3)c2cn1,45,
O=C(O)CCNc1cc2ncnc(Nc3cccc(Br)c3)c2cn1,0.61,IC50 [4]: 11400 nM
Cc1cccc(Nc2ncnc3cc(NCCCCN(C)C)ncc23)c1,5.4,
CN1CCN(CCCNc2cc3ncnc(Nc4cccc(Br)c4)c3cn2)CC1,4.9,
CN(CC(O)C(O)C(O)C(O)CO)c1cc2ncnc(Nc3cccc(Br)c3)c2cn1 (stereo unspecified),3.2,
Cc1cccc(Nc2ncnc3cc(NCCc4c[nH]cn4)ncc23)c1,,solubility [1]: > 39 mM; IC50 [2]: 7.2 nM
Cc1cccc(Nc2ncnc3cc(NCCCn4ccnc4)ncc23)c1,,solubility [1]: > 34 mM; IC50 [2]: 3.5 nM
Brc1cccc(Nc2ncnc3cc(NCCCCN4CCOCC4)ncc23)c1,5.4,
Brc1cccc(Nc2ncnc3cc(NCCCN4CCOCC4)ncc23)c1,1.9,IC50 [4]: 8.1 nM; Weight loss (Mus musculus [5]): 1.7 g and 0.9 g; T/C (Mus musculus [6]): 34%
Brc1cccc(Nc2ncnc3cc(NCCc4c[nH]cn4)ncc23)c1,,solubility [1]: 35 mM; IC50 [2]: 0.91 nM
OCCNc1cc2ncnc(Nc3cccc(Br)c3)c2cn1,0.24,
NNc1cc2ncnc(Nc3cccc(Br)c3)c2cn1,7.1,

# Second part, led by results:
IC50 [3] [nM],SMILES,further results
1.5,O=C(O)CNc1cc2ncnc(Nc3cccc(Br)c3)c2cn1,
2.6,CN(CCO)c1cc2ncnc(Nc3cccc(Br)c3)c2cn1,
7.4,CN(C)CCCCNc1cc2ncnc(Nc3cccc(Br)c3)c2cn1,Weight loss (Mus musculus [5]): 1 g
1.4,CNc1cc2ncnc(Nc3cccc(C)c3)c2cn1,
1.4,O=S(=O)(O)CCNc1cc2ncnc(Nc3cccc(Br)c3)c2cn1,IC50 [4]: > 1000 nM
12,OCCN(CCO)c1cc2ncnc(Nc3cccc(Br)c3)c2cn1,
5.6,Cc1cccc(Nc2ncnc3cc(NCCCN4CCN(C)CC4)ncc23)c1,
8.4,CN(C)CCCCCNc1cc2ncnc(Nc3cccc(Br)c3)c2cn1,
8.8,CN(C)CCCNc1cc2ncnc(Nc3cccc(Br)c3)c2cn1,
16,CN(CC(=O)O)c1cc2ncnc(Nc3cccc(Br)c3)c2cn1,
40,CN(C)CCN(C)c1cc2ncnc(Nc3cccc(Br)c3)c2cn1,
0.74,[O-][N+]1(CCCNc2cc3ncnc(Nc4cccc(Br)c4)c3cn2)CCOCC1,IC50 [4]: > 1000 nM
4.8,OCC(O)C(O)C(O)C(O)CNc1cc2ncnc(Nc3cccc(Br)c3)c2cn1 (stereo unspecified),
9.2,OCCN(CCO)CCNc1cc2ncnc(Nc3cccc(Br)c3)c2cn1,
3.2,CN(CC(O)CO)c1cc2ncnc(Nc3cccc(Br)c3)c2cn1 (stereo unspecified),
0.92,OCC(O)CNc1cc2ncnc(Nc3cccc(Br)c3)c2cn1 (stereo unspecified),IC50 [4]: 227 nM
1.2,OCCN(CCO)CCCNc1cc2ncnc(Nc3cccc(Br)c3)c2cn1,
14,OCC(CO)Nc1cc2ncnc(Nc3cccc(Br)c3)c2cn1,
0.28,O=C(O)CCCNc1cc2ncnc(Nc3cccc(Br)c3)c2cn1,
